MrgX1 ag: agonists of human MrgX1 receptor, primary screen, HEK293 cells, Fluo-4 calcium flux. Mas-related G-protein coupled receptor member X1 (Homo sapiens), Q96LB2. 310,000 compounds, 0.44% hits. B-score at 10 µM. Fluo-4 calcium fluorescence, agonist mode; active compounds read high;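 active means calcium response B-score plate-corrected fluorescence ratio at least 3 library SD, with starting fluorescence B-score inside 5 SD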
Target sequence (Q96LB2 whole entry, looked up): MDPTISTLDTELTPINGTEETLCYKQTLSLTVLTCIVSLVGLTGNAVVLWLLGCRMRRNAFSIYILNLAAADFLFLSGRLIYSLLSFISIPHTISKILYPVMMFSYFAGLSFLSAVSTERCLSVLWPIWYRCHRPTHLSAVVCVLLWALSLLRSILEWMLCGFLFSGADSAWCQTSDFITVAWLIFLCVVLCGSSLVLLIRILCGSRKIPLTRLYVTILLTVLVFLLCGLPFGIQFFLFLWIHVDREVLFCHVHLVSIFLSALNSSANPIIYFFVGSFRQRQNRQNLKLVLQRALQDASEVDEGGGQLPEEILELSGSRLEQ
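Material: HEK293 cells stably expressing human MrgX1 receptor | Quantity: 15,000 cells per well | Times: Cells plated overnight, dye loaded 0.5 h 37 °C, 0.5 h room temperature | Measured by: Kinetic Fluo-4 NW fluorescence of intracellular calcium | Control set: Positive and negative controls per plate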
MrgX1 allo act: positive allosteric modulators of MrgX1, primary screen, HEK293 cells, Fluo-4 calcium flux; B-score at 10 µM; FDSS; active compounds read high; 310,000 compounds, 0.63% hits; AID 588675, 2011;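 active means plate-corrected calcium response at least 3 library SD above typical, normal starting fluorescence, not activating the receptor alone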;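 further: compound read alongside a low EC10 to EC30 dose of BAM8-22 agonist; peak minus trough fluorescence over baseline measured at the second addition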
MrgX1 antag: antagonists of human MrgX1 receptor, primary screen, HEK293 cells, Fluo-4 calcium flux. B-score at 10 µM. 310,000 compounds, 1.3% hits. BAM8-22 antagonism; active compounds read low. AID 588676, 2011;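 active means calcium-response B-score plate-corrected more than 3 library SD below zero, starting fluorescence within 5 deviations, no agonist response on first addition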;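 further: peak minus trough fluorescence over baseline after final BAM8-22 challenge near maximal dose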
RGS4 inh: RGS4 inhibitors, primary screen, cell-based, HEK293 M3R inducible RGS4, calcium flux | Regulator of G-protein signaling 4 (Homo sapiens), P49798 | Fluo-4 calcium flux; active compounds read high; triggered by carbachol at its EC20 | B-score at 10 µM | 310,000 compounds, 0.45% hits;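 active means B-score, a plate-corrected calcium signal, over three deviations above library mean, with baseline fluorescence within five deviations of library mean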;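 further: RGS4 expression induced by doxycycline in cells with stable M3 receptor; B-score is computed from the integrated fluorescence ratio over baseline after carbachol; higher B-score means a larger calcium signal and so more RGS4 inhibition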
RGS4 act: RGS4 potentiators or activators, primary screen, cell-based, HEK293 M3R inducible RGS4, calcium flux; carbachol calcium flux Fluo4; active compounds read low; B-score at 10 µM; 310,000 compounds, 0.92% hits;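 active means B-score of the integrated calcium signal more than 4 SD below the library mean, with starting fluorescence not abnormally high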;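 further: negative B-score means reduced calcium response which marks RGS4 activation or potentiation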
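Assay system: HEK293 FlpIn-TREx cells, stable M3R, doxycycline-inducible RGS4 / Probe or stimulus: carbachol, ECmax concentration / Times: overnight RGS4 induction, 30 min dye load 37 °C, 20 min compound RT / Signal: kinetic calcium fluorescence imaging with Fluo4-AM dye, 2 µM / Measure: Agonist-evoked peak-minus-minimum fluorescence over baseline, integrated ratio, B score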
RGS4 block valid: enhanced carbachol calcium response, M3R/RGS4 cells, RGS4 inhibitor project, cell-based, validation screen, HEK293 M3R/RGS4, calcium flux; shares compounds with RGS4 inh; AID 492999, 2010; calcium response, % at 10 µM; 1,700 compounds, 65% hits; carbachol calcium Fluo-4 fluorescence; carbachol added at its EC20; 0 = buffer wells, 100 = carbachol control;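 active means duplicate-averaged calcium response above the buffer-only control mean plus 5 SD of those controls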;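 further: integrated fluorescence ratio F max minus min over baseline F0; higher response in RGS4-induced cells means RGS4 inhibition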
M3R Ca ctr: carbachol calcium response in non-induced M3R cells, confirmation, counter-screen for RGS4 inhibitor project, cell-based, HEK293 M3R; carbachol calcium Fluo-4; submaximal (EC20) carbachol stimulus; buffer wells 0%, carbachol control wells 100%; shares compounds with RGS4 inh; AID 493000, 2010; activity (percent), % at 10 µM; 1,900 compounds, 20% hits; call rule not given here;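 further: RGS4 induction absent so cells express M3R without RGS4; higher means more calcium signal and flags a non-specific hit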
RGS4 inh ctr2: signal in non-induced cells without carbachol, RGS4 inhibitor counter-screen | 1,900 compounds, 22% hits | AID 493001 | calcium response (agonist-mode artifact), % at 10 µM | shares compounds with RGS4 inh | HEK293 M3R/RGS4 non-induced, Fluo-4 calcium, no carbachol; normalised: buffer wells 0%, carbachol wells 100%;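 active means duplicate-averaged calcium rise in uninduced cells above buffer wells' mean plus 5 SD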
An asterisk follows results filed as active; i = inactive; . = no result shown. An excerpt weighted towards active compounds, which were near 3.5% of everything screened.

SMILES | MrgX1 ag | MrgX1 allo act | MrgX1 antag | RGS4 inh | RGS4 act | RGS4 block valid | M3R Ca ctr | RGS4 inh ctr2
CC(=O)CCc1oc2ccc([N+](=O)[O-])cc2c1-c1ccc(C)o1 | i | i | i | i | i | . | . | .
Cc1nc2c(C(=O)NCCC3=CCCCC3)c[nH]n2c(=O)c1Cl | i | i | i | 16.9* | i | 51.5%* | 52.5%* | i
NC1=NC2(CCC(c3ccccc3)CC2)n2c(nc3ccccc32)N1 (stereo not given) | i | i | i | 5.17* | i | 58.0%* | i | i
CCN(C#N)c1nc(NC(C)C)nc(NC(C)(C)C)n1 | i | i | i | 5.07* | i | 7.0%* | i | i
O=C1c2ccccc2NC(c2ccc(-c3cccc([N+](=O)[O-])c3)o2)N1O (stereo not given) | i | i | i | i | i | . | i | i
CC(=O)SC(C[N+](=O)[O-])c1cn(C(C)=O)c2ccccc12 (stereo not given) | 39.1* | i | i | 15.9* | i | 63.0%* | 29.0%* | 34.5%*
CC(c1ccccc1)N1C(=O)/C(=C/c2ccncc2)SC1=S (stereo not given) | i | i | i | 7.04* | i | 6.5%* | 33.5%* | i
O=C1/C(=C\c2ccc(O)cc2)SC(=S)N1Cc1ccccc1 | i | i | i | 8.13* | i | 13.5%* | i | 28.5%*
CCn1c(=O)c2cc(C(=O)N(C)c3cc(C)ccc3OC)sc2c2ccccc21 | i | i | i | 6.05* | i | 30.5%* | 59.5%* | i
CCOC(=O)[C@@H]1[C@H]2COc3ccccc3[C@H]2N2C(=O)N(c3cccc(F)c3)C(=O)[C@]12C | i | i | i | i | i | i | i | i
O=S(=O)(Nc1ccc(N=Nc2ccc(O)c3ccccc23)cc1)c1ccccc1 | i | i | i | 4.7* | i | 5.5%* | i | i
Cc1ccc(-c2csc(NC(=O)C3=COCCO3)n2)cc1 | i | i | i | i | i | i | i | i
CC1CC(C)CN(CCCn2c(=S)[nH]c3ccccc3c2=O)C1 (stereo not given) | i | i | i | 12.8* | i | 92.0%* | 77.0%* | 11.0%*
N#C/C(=C(/O)C(Cl)c1ccccc1)c1nc2ccccc2s1 (stereo not given) | i | i | i | 5.09* | i | 6.5%* | i | i
COc1ccc(C2=NN(c3ccc(C(=O)O)cc3)C(c3ccc(OC)c(OC)c3)C2)cc1 (stereo not given) | i | i | i | 9.33* | i | 18.0%* | 38.0%* | i
Cc1cccc2sc(NNC(=O)c3ccc(S(=O)(=O)N4CCc5ccccc5C4)cc3)nc12 | i | i | i | i | i | . | i | i
O=C(CN1CCCC1)N1CCCc2ccccc21 | i | i | i | i | i | . | . | .
COc1ccc2c(c1OC)C(=O)OC2Nc1nc(-c2ccc(-c3ccccc3)cc2)cs1 (stereo not given) | i | i | i | i | i | i | i | 8.0%*

Compound activity as filed in PubChem BioAssay.
